Laboratory results published in publication PMC2824925 (Clinical pharmacology and therapeutics, 2009).
Entries after “also recorded” stand apart in the source; their conditions may differ. *1 amine or outer side, *2 acyl side, *3 side chain or, on linkers, in order; H or OH if unused. Where a SMILES comes first, the peptide text is derived from it. Bridges are numbered along the chain shown (N, C = ends). [ ]: non-standard residue; d: D form. The star is where a group is joined. hTyr(3S-OH,4S-OH,3'-OSO3H) = N[C@H](C(=O)O)[C@H](O)[C@@H](O)c1ccc(O)c(OS(=O)(=O)O)c1; Orn(4R-OH,5R-OH) = O=C([C@H](C[C@@H](O)[C@@H](O)N[*:3])N[*:1])[*:2]; Pro(3S-OH,4S-Me) = C[C@H]1CN[C@H](C(=O)O)[C@H]1O; X1 = CCCCCOc1ccc(-c2cc(-c3ccc(C(=O)*)cc3)no2)cc1; Gln(3R-OH) = NC(=O)C[C@@H](O)[C@H](N)C(=O)O; Hyp = O=C(O)[C@@H]1C[C@@H](O)CN1

Key:
[1] = Plasma pharmacokinetics of repeat-dose intravenous micafungin in young infants; assay type: in vivo, human; settings: for AUC(0-t): log-linear method; for Vd: Vdss/wt
How it was run: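 Infants aged >48 h to day of life 120 with suspected candidaemia or invasive candidiasis got test compound by 1-h IV infusion every 24 h. Blood samples (50–100 μl; ≤500 μl total, away from infusion site) were taken around the day-4 dose: pre-dose, end of infusion, and 2–4, 8–12 and 20–24 h. Plasma was measured by LC-MS/MS (LLOQ 0.05 μg/ml). Analysis was non-compartmental: CLss = dose/AUC0–24, AUC by log-linear method, observed Tmax.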

[2] = Safety and tolerability of repeat-dose micafungin in young infants; assay type: in vivo, human
How it was run: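 Multicentre open-label study: 7 mg/kg/day (≥1,000 g) or 10 mg/kg/day (<1,000 g) by 1-h IV infusion every 24 h for 4–5 days. Safety set: infants given ≥1 dose. Physical exams, haematology, serum chemistry and vital signs were taken at screening (≤72 h pre-dose) and until 72 h after the last dose. Investigators graded AEs for severity and drug relationship; treatment-emergent AEs counted through 72 h post-dose.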

[3] = infants weighing > 1,000 g, single dose 0.75, 1.5 or 3.0 mg/kg; cited from earlier work
[4] = adults, cited from earlier work
[5] = febrile neutropenic pediatric patients, Phase I; cited from earlier work
[6] = overall (7 and 10 mg/kg/day groups), day 4, n=12

Structure (SMILES): CCCCCOc1ccc(-c2cc(-c3ccc(C(=O)N[C@H]4C[C@@H](O)[C@@H](O)NC(=O)[C@@H]5[C@@H](O)[C@@H](C)CN5C(=O)[C@H]([C@H](O)CC(N)=O)NC(=O)[C@H]([C@H](O)[C@@H](O)c5ccc(O)c(OS(=O)(=O)O)c5)NC(=O)[C@@H]5C[C@@H](O)CN5C(=O)[C@H]([C@@H](C)O)NC4=O)cc3)no2)cc1 [micafungin] (X1-[Orn(4R-OH,5R-OH)]T[Hyp][hTyr(3S-OH,4S-OH,3'-OSO3H)][Gln(3R-OH)][Pro(3S-OH,4S-Me)]; lactam 1-C)
- Median total body clearance adjusted for weight, lower in infants ≥ 1,000 g than in infants < 1,000 g ([1]; 7 mg/kg/day (≥ 1,000 g) vs 10 mg/kg/day (< 1,000 g)): 21%
- AUC0–24 of a single infant (highest observed) ([1]; 7 mg/kg/day group, subject 4, weight 4.5 kg, single infant): 643.2 µg·h/mL
- CLss/wt, median (range) ([1]; 7 mg/kg/day, IV, day 4, infants ≥ 1,000 g, n=6): 0.4 (0.2–0.6) ml/min/kg
- Tmax, median (range) ([1]; 10 mg/kg/day, 1-h IV infusion, day 4, infants < 1,000 g, n=6): 1.1 (1.0–1.1) h
- CLss/wt, median (range) ([1]; 10 mg/kg/day, IV, day 4, infants < 1,000 g, n=6): 0.6 (0.4–0.8) ml/min/kg
- CLss, median (range) ([1]; 10 mg/kg/day, IV, day 4, infants < 1,000 g, n=6, dose/AUC0–24): 0.4 (0.2–0.5) ml/min
- AUC(0-t) ([1]; human, plasma, iv, 7 mg/kg/day, AUC0–24, mean (SD), 7 mg/kg/day, 1-h IV infusion, day 4, infants ≥ 1,000 g, n=6, plasma, SD): 308 µg·h/mL
- AUC(0-t) ([1]; human, plasma, iv, 7 mg/kg/day, AUC0–24, median (range), 7 mg/kg/day, 1-h IV infusion, day 4, infants ≥ 1,000 g, n=6, plasma): 258 µg·h/mL
- clearance ([1]; human, plasma, iv, 7 mg/kg/day, CLss, mean (SD), 7 mg/kg/day, IV, day 4, infants ≥ 1,000 g, n=6, dose/AUC0–24, SD): 0.9 mL/min
- clearance ([1]; human, plasma, iv, 7 mg/kg/day, CLss, median (range), 7 mg/kg/day, IV, day 4, infants ≥ 1,000 g, n=6, dose/AUC0–24): 0.7 mL/min
- clearance ([1]; human, plasma, iv, 7 mg/kg/day, CLss/wt, mean (SD), 7 mg/kg/day, IV, day 4, infants ≥ 1,000 g, n=6, SD): 0.4 mL/min/kg
- clearance ([1]; human, plasma, iv, 7 mg/kg/day, CLss/wt, median (range), 7 mg/kg/day, IV, day 4, infants ≥ 1,000 g, n=6): 0.45 mL/min/kg
- Vd ([1]; human, plasma, iv, 7 mg/kg/day, mean (SD), 7 mg/kg/day, IV, day 4, infants ≥ 1,000 g, n=6, SD): 0.391 L/kg
- Vd ([1]; human, plasma, iv, 7 mg/kg/day, median (range), 7 mg/kg/day, IV, day 4, infants ≥ 1,000 g, n=6): 0.341 L/kg
- AUC(0-t) ([1]; human, plasma, iv, 10 mg/kg/day, AUC0–24, median (range), 10 mg/kg/day, 1-h IV infusion, day 4, infants < 1,000 g, n=6, plasma): 291 µg·h/mL
- clearance ([1]; human, plasma, iv, 10 mg/kg/day, CLss, mean (SD), 10 mg/kg/day, IV, day 4, infants < 1,000 g, n=6, dose/AUC0–24, SD): 0.4 mL/min
- clearance ([1]; human, plasma, iv, 10 mg/kg/day, CLss/wt, mean (SD), 10 mg/kg/day, IV, day 4, infants < 1,000 g, n=6, SD): 0.6 mL/min/kg
- clearance ([1]; human, plasma, iv, 10 mg/kg/day, CLss/wt, median (range), 10 mg/kg/day, IV, day 4, infants < 1,000 g, n=6): 0.57 mL/min/kg
- Vd ([1]; human, plasma, iv, 10 mg/kg/day, mean (SD), 10 mg/kg/day, IV, day 4, infants < 1,000 g, n=6, SD): 0.51 L/kg
- Vd ([1]; human, plasma, iv, 10 mg/kg/day, median (range), 10 mg/kg/day, IV, day 4, infants < 1,000 g, n=6): 0.543 L/kg
- AUC(0-t) ([1]; human, plasma, iv, AUC0–24, mean (SD), overall (7 and 10 mg/kg/day groups), day 4, n=12, plasma, SD): 308 µg·h/mL
- AUC(0-t) ([1]; human, plasma, iv, AUC0–24, median (range), overall (7 and 10 mg/kg/day groups), day 4, n=12, plasma): 275 µg·h/mL
- clearance ([1]; human, plasma, iv, CLss/wt, mean (SD), overall (7 and 10 mg/kg/day groups), day 4, n=12, SD): 0.5 mL/min/kg
- Tmax ([1]; human, plasma, iv, Tmax, mean (SD), overall (7 and 10 mg/kg/day groups), day 4, n=12, SD): 1.2 h
- Vd ([1]; human, plasma, iv, mean (SD), overall (7 and 10 mg/kg/day groups), day 4, n=12, SD): 0.45 L/kg
- Vd ([1]; human, plasma, iv, median (range), overall (7 and 10 mg/kg/day groups), day 4, n=12): 0.503 L/kg
- CLss/wt, median (range) [1, 6]: 0.5 (0.2–0.8) ml/min/kg
- Tmax, median (range) [1, 6]: 1.1 (1.0–2.1) h
- Allergic or histamine-like reactions, infusion-related toxicity, nephrotoxicity or hepatotoxicity ([2]; 7 and 10 mg/kg/day): no instances
- Changes in AST and ALT from baseline to post-treatment ([2]; 7 and 10 mg/kg/day): minimal
- Renal toxicity / changes in hematology parameters ([2]; 7 and 10 mg/kg/day): no evidence of renal toxicity or significant changes in hematology parameters
- Infants with AEs irrespective of causality ([2]; 7 and 10 mg/kg/day IV, ≥ 4 days, 12/13 infants): 92.3%
- Deaths / discontinuations because of an AE ([2]; 7 and 10 mg/kg/day, 13 infants): No deaths occurred in this study and no patients withdrew prematurely from the study because of an AE; also recorded: No deaths or discontinuations from treatment occurred
- Tolerability ([2]; doses of up to 10 mg/kg/day IV, ≥ 4 days, young infants): well tolerated
- Infants with serious AEs ([2]; four infants of 13, two in each treatment group): 30.8%
- Micafungin clearance rate [3]: 39 mL/h/kg
- Average AUC ([4]; 150-mg dose): 166.7 µg·h/mL
- AUC values well tolerated [4]: < 600 µg·h/mL
- Micafungin clearance in children 2–8 years relative to children ≥ 9 years of age [5]: 1.5–2.0 times higher
